Cneo AK release = Cryptococcus neoformans lysis via adenylate kinase release. lysis activity, % at 15 µM. 360,000 compounds, 0.2% hits. C. neoformans lysis, adenylate kinase release luminescence, 4 h; normalised: neutral wells 0, clomiphene wells 100. AID 651654;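 active means mean lysis activity across replicates of at least 80%, whatever share of replicates individually reach that level; inactive means mean lysis activity below 80%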
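read-out = cell lysis signal | test system = log-phase Cryptococcus neoformans yeast cells | input = cells at 5 × 10^6 per mL | medium = fresh YPD growth medium | signal = luminescent adenylate kinase detection reagent | timing = 4 h at 37 °C static, read 1 h later | dosing = single dose | controls = Clomiphene as positive lysis control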
C2C12 statin = suppressors of simvastatin-induced myotoxicity in C2C12 myotubes; ATP luminescence, 48 h; scaled: DMSO 0, geranylgeraniol control 100; rescue of ATP level, % at 7.49 µM; 330,000 compounds, 0.78% hits; AID 602340;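 active means mean ATP rescue above about 67%, or every replicate alone reaching that limit, limit read from the data, passing the limit was not always enough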;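 further: myotubes were challenged with 10 µM simvastatin during compound exposure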
Mot1-301 SUMO = blocks SUMOylation pathway, rescuing yeast Mot1-301 growth. S. cerevisiae Mot1-301 growth rescue, ATP luminescence, 38.5C; percent above DMSO median, 100 means doubled. growth rescue, % at 18.8 µM. 320,000 compounds, 1% hits;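 active means every valid replicate shows activation above 250% relative to neutral control wells; inactive means the rest, any valid replicate at or below 250%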;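 further: OY570 slx delta 5 strain wells were the positive control but not used for scaling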
Efflux pump mplx = inhibitors of Candida antifungal efflux pumps expressed in yeast | S. cerevisiae Candida pump triplex, Nile Red efflux | inhibition, % at 10 µM | 330,000 compounds, 0.44% hits | AID 485275;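 active means plate passing quality check with inhibition over a set limit, or well fluorescence over plate mean plus 4 SD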;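 further: Nile Red retained in pooled yeast measured as flow cytometry median fluorescence; 0% = buffer negative control and 100% = Enniatin B positive control; higher means more Nile Red kept so more efflux inhibition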
Numbers without * were called inactive. This is a sample that favours compounds with a hit; in the whole collection about 1.8% have one here.

For CNc1ccc(Br)cc(C(=O)/C=C/c2cc(OC)ccc2OC)c1=O the results were Cneo AK release -2.2, C2C12 statin 26.5, Mot1-301 SUMO -13.5 and Efflux pump mplx 0.1.
For O=C(/C=C/c1ccc(Cl)cc1)c1cccnc1 the results were Mot1-301 SUMO 173.7 and Efflux pump mplx 0.1.
`COc1cccc(CC2CC(=O)N(CCc3ccc4c(c3)OCO4)C2=O)c1` (stereo not given) gave Cneo AK release -3.5, C2C12 statin 11.5, Mot1-301 SUMO -1.5 and Efflux pump mplx 0.1.
`COCCNC(=O)Cn1cnc2c1c(=O)n(C)c(=O)n2C` gave Cneo AK release -0.4, C2C12 statin 1.2, Mot1-301 SUMO -2.9 and Efflux pump mplx 0.0.
For NC(=O)CC[C@@H]1NC(=O)[C@H](CO)NC(=O)c2cc([N+](=O)[O-])cc(I)c2OCC[C@@H](C(N)=O)NC1=O the results were Cneo AK release -1.1, C2C12 statin 106.3*, Mot1-301 SUMO 200.8 and Efflux pump mplx 0.1.
Screening CCn1c(SCC(=O)NC2CC2)nnc1-c1ccccc1 returned Cneo AK release -1.2 and C2C12 statin 10.1.
For Cc1cc2[nH]c(=O)c(=O)[nH]c2cc1S(=O)(=O)N1CCN(c2cccc(C(F)(F)F)c2)CC1 the results were Cneo AK release -0.9, C2C12 statin 4.2, Mot1-301 SUMO -6.5 and Efflux pump mplx -0.1.
For O=C(Nc1cccc(F)c1)c1ccc2c(c1)OCCO2 the results were Cneo AK release -4.2, C2C12 statin -17.3, Mot1-301 SUMO 478.7* and Efflux pump mplx 0.1.
C[C@H]1CN([C@@H](C)CO)C(=O)c2cccc(N(C)C)c2O[C@@H]1CN(C)C(=O)Nc1cccc2ccccc12 was read as Cneo AK release 84.5* and C2C12 statin -1.1.
CC(=O)NC(CC(=O)OCc1ccc([N+](=O)[O-])cc1)c1ccccc1 (stereo not given) was read as Cneo AK release -1.1, C2C12 statin 1.2, Mot1-301 SUMO 496.9* and Efflux pump mplx 0.1.
For COc1ccc(CNC(=O)C2CCCN(S(=O)(=O)c3c(C)n[nH]c3C)C2)cc1 (stereo not given) the results were Cneo AK release 0.6, C2C12 statin 11.2, Mot1-301 SUMO -21.5 and Efflux pump mplx -0.1.
Screening N/C(CN1CCSCC1)=N\OCc1c(F)cccc1Cl returned Cneo AK release -0.3, Mot1-301 SUMO 234.4 and Efflux pump mplx -0.2.
For Cn1c2c(c(=O)n(C)c1=O)C(CC(=O)Nc1ccccc1)C(=O)N2 (stereo not given) the results were Cneo AK release 0.0, C2C12 statin 133.4*, Mot1-301 SUMO 28.0 and Efflux pump mplx -0.2.
`S=c1[nH]cc(-c2ccccc2)n1-c1ccccc1` gave Cneo AK release 2.8, C2C12 statin 97.9*, Mot1-301 SUMO 9.2 and Efflux pump mplx -0.1.
For O=C(Cc1ccccc1)Nc1ccc(NC(=O)c2ccc(Br)cc2)cc1 the results were Cneo AK release -5.3, C2C12 statin -3.1, Mot1-301 SUMO -7.2 and Efflux pump mplx 0.1.
For Cc1ccccc1S(=O)(=O)N1CC[C@@H]2[C@H](CO)Nc3ccc(-c4ccc(F)cc4)cc3[C@@H]21 the results were Cneo AK release -2.5 and C2C12 statin 1.1.
C/C(N)=C(/C#N)C(=O)CSc1nnc(Nc2c(C)cccc2C)s1 was read as Cneo AK release -0.5, Mot1-301 SUMO 337.3* and Efflux pump mplx -0.1.
Screening COc1ccc(C(=O)NN(C)c2nc(-c3ccccc3)nnc2C(F)(F)F)cc1 returned Cneo AK release -1.7, C2C12 statin 74.1*, Mot1-301 SUMO 3.2 and Efflux pump mplx -0.1.
For CS(=O)(=O)N(CC(=O)NCc1ccccc1)C1CCCCC1 the results were Cneo AK release 1.2, C2C12 statin 119.7*, Mot1-301 SUMO 6.6 and Efflux pump mplx -0.1.
Screening CSc1ccc(CN2CCSCC2)cc1 returned Cneo AK release 0.7, C2C12 statin 2.4, Mot1-301 SUMO 27.9 and Efflux pump mplx 0.1.
`COc1ccc(Nc2nc(N)c(C(=O)c3ccc(OC)cc3)s2)cc1` gave Cneo AK release -6.6, C2C12 statin -33.0, Mot1-301 SUMO 28.3 and Efflux pump mplx -0.4.
For Cc1nccc(-c2cc(-c3ccc(Cl)cc3Cl)no2)n1 the results were Mot1-301 SUMO 328.4* and Efflux pump mplx 0.0.
`CCCC(O)C#Cc1cnc2c(c1)C(=O)N([C@H](C)CO)C[C@H](C)[C@H](CN(C)S(=O)(=O)c1ccc(C)cc1)O2` (stereo not given in full) gave Cneo AK release -0.3 and C2C12 statin -2.4.
Screening COCCCn1c(=O)c2ccccc2n(Cc2ccc(C)cc2)c1=O returned Cneo AK release -1.7, C2C12 statin 9.9, Mot1-301 SUMO 42.4 and Efflux pump mplx 0.1.
NC(=O)C1c2ccccc2CSc2ccccc21 (stereo not given) was read as Cneo AK release 1.3, C2C12 statin 8.1, Mot1-301 SUMO 13.6 and Efflux pump mplx -0.1.
For Cc1ccc(N2CC(C(=O)OCC(=O)Nc3ccccc3F)CC2=O)cc1 (stereo not given) the results were Mot1-301 SUMO 7.0 and Efflux pump mplx -0.1.
O=C(COC(=O)c1ccc2c(c1)OCCO2)Nc1cc(Cl)ccc1Cl was read as Cneo AK release -3.3, Mot1-301 SUMO 320.9* and Efflux pump mplx 0.1.
`C=C[C@@H]1c2c(F)cccc2N(S(=O)(=O)c2ccc(C)cc2)[C@H](c2ccc(C(=O)OC)cc2)C1(C#N)C#N` gave Cneo AK release -0.3, C2C12 statin 126.3*, Mot1-301 SUMO 0.0 and Efflux pump mplx 0.0.
O=C(CSc1cccc[n+]1[O-])Nc1cc(S(=O)(=O)N2CCOCC2)ccc1N1CCOCC1 was read as Mot1-301 SUMO 4.4 and Efflux pump mplx 0.3.
COc1ccc([Si](C)(C)[C@H]2[C@H](CCO)O[C@@]3(C(=O)N(Cc4ccccc4)c4ccc(N5CCOC5=O)cc43)[C@@H]2C)cc1 was read as Cneo AK release 6.7.
For N#CCCn1cc(/C=N/O)c(-c2ccc(-c3ccccc3)cc2)n1 the results were Cneo AK release 1.4, Mot1-301 SUMO -4.8 and Efflux pump mplx -0.3.
`Cc1cc2c(c(=O)n1Cc1cccnc1)C(c1ccc(F)cc1)C(C#N)=C(N)O2` (stereo not given) gave C2C12 statin 109.6*, Mot1-301 SUMO 8.1 and Efflux pump mplx 0.1.
Screening Cc1ccccc1-c1nnc(SCC(=O)NC2CCCCC2)o1 returned C2C12 statin 77.7*, Mot1-301 SUMO 0.1 and Efflux pump mplx -0.1.
Screening CC(=O)N1c2ccc(S(=O)(=O)N3CCC(C(=O)Nc4cccc(F)c4)CC3)cc2CC1C (stereo not given) returned Cneo AK release -1.1, C2C12 statin -26.4, Mot1-301 SUMO 13.3 and Efflux pump mplx 0.0.
Screening O=C(Nc1ccccc1)O/N=C/c1ccc(F)cc1 returned Cneo AK release -1.1, C2C12 statin -8.1, Mot1-301 SUMO 31.0 and Efflux pump mplx 0.9.
Screening Cn1cc(Cl)c(C(=O)NC(=S)Nc2sc3c(c2C#N)CCCCC3)n1 returned Mot1-301 SUMO -2.1 and Efflux pump mplx 0.0.
For Cc1ccc(CNC(=O)C2CC(=O)N(CCC(C)C)C2)cc1 (stereo not given) the results were C2C12 statin 8.9, Mot1-301 SUMO 15.0 and Efflux pump mplx -0.1.
Cc1cc(Cl)ccc1OCC(O)CNCCc1ccc(S(N)(=O)=O)cc1 (stereo not given) was read as Cneo AK release 6.7, C2C12 statin -3.9, Mot1-301 SUMO 308.6* and Efflux pump mplx 0.1.
For O=C(COc1cccc(Oc2ccccc2)c1)Nc1ncccn1 the results were C2C12 statin 106.8*, Mot1-301 SUMO 24.3 and Efflux pump mplx 0.2.
